Data as given in ChEMBL document CHEMBL1268845, “A convenient synthesis and molecular modeling study of novel purine and pyrimidine derivatives as CDK2/cyclin A3 inhibitors” (Bioorg Med Chem, 2010).

How the values were obtained:
[1] = Cytotoxicity against mouse EAC cells after 48 hrs; type: functional; conditions: Ehrlich
Outline: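 EAC cells were harvested by needle aspiration of ascitic fluid from pre-inoculated female Swiss albino mice and maintained by weekly intraperitoneal transplantation. They were suspended in saline at 2.5 × 10^6 per mL and exposed for 48 h to serial dilutions from 10^-9 to 10^-4 M in DMSO/saline. The read-out was GI50.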

[2] = tested on: CDK2/cyclin A3 (Marthasterias glacialis); experiment: Inhibition of starfish CDK2/cyclin A3 by ELISA

| Structure (SMILES) | GI50 [1] [µM] | IC50 [2] [µM] |
| --- | --- | --- |
| COc1cc(/C=N/c2c(C#N)nc(=O)[nH]c2NS(=O)(=O)c2ccc(C)cc2)cc(OC)c1 | 19 | 35 |
| COc1cccc(/C=N/c2c(C#N)nc(=O)[nH]c2NS(=O)(=O)c2ccc(C)cc2)c1OC | 21 | 36 |
| Cc1ccc(S(=O)(=O)NC(=O)N/C(C#N)=C(\N)C#N)cc1 | 12 | 32 |
| Cc1ccc(S(=O)(=O)NC(=N)c2[nH]c(=O)[nH]c2C#N)cc1 | 28 | 45 |
| Cc1ccc(S(=O)(=O)n2c3c([nH]c2=O)C(C(N)=O)=NC(C)(C)N3)cc1 | 15 | 14 |
| CC(=O)CC1(C)N=C(C(N)=O)c2[nH]c(=O)n(S(=O)(=O)c3ccc(C)cc3)c2N1 (stereo unspecified) | 16 | 13 |
| COc1ccc(/C=N/C(C#N)=C(/C#N)NC(=O)NS(=O)(=O)c2ccc(C)cc2)cc1 | 10 | 39 |
| COc1cc(OC)c(/C=N/C(C#N)=C(/C#N)NC(=O)NS(=O)(=O)c2ccc(C)cc2)c(OC)c1 | 26 | 38 |
| COc1cc(/C=N/C(C#N)=C(/C#N)NC(=O)NS(=O)(=O)c2ccc(C)cc2)cc(OC)c1 | 25 | 42 |
| COc1cccc(/C=N/C(C#N)=C(/C#N)NC(=O)NS(=O)(=O)c2ccc(C)cc2)c1OC | 27 | 43 |
| COc1ccc(/C=N/c2c(C#N)nc(=O)[nH]c2NS(=O)(=O)c2ccc(C)cc2)cc1 | 17 | 39 |
| COc1cc(OC)c(/C=N/c2c(C#N)nc(=O)[nH]c2NS(=O)(=O)c2ccc(C)cc2)c(OC)c1 | 16 | 38 |
| Nc1nc(OC[C@H]2CCC(=O)N2)c2nc[nH]c2n1 | 18 | 35 |
